Experimental data reported in ChEMBL document CHEMBL1156623, “Novel 1,4-benzothiazine derivatives as large conductance Ca2+-activated potassium channel openers” (J Med Chem, 2008).
Activity calls are given as the source filed them. No cut-off for these calls is given here.

Experiments:
[1] = target: Calcium-activated potassium channel subunit alpha-1 (Rattus norvegicus, UniProt Q62976); assay: (§1) Activation of large-conductance calcium-activated potassium channel-mediated vasorelaxation in endothelium-denuded normotensive Wistar rat thoracic aorta assessed as potassium chloride-induced contractile tension
Chain of Calcium-activated potassium channel subunit alpha-1 (Q62976 whole entry): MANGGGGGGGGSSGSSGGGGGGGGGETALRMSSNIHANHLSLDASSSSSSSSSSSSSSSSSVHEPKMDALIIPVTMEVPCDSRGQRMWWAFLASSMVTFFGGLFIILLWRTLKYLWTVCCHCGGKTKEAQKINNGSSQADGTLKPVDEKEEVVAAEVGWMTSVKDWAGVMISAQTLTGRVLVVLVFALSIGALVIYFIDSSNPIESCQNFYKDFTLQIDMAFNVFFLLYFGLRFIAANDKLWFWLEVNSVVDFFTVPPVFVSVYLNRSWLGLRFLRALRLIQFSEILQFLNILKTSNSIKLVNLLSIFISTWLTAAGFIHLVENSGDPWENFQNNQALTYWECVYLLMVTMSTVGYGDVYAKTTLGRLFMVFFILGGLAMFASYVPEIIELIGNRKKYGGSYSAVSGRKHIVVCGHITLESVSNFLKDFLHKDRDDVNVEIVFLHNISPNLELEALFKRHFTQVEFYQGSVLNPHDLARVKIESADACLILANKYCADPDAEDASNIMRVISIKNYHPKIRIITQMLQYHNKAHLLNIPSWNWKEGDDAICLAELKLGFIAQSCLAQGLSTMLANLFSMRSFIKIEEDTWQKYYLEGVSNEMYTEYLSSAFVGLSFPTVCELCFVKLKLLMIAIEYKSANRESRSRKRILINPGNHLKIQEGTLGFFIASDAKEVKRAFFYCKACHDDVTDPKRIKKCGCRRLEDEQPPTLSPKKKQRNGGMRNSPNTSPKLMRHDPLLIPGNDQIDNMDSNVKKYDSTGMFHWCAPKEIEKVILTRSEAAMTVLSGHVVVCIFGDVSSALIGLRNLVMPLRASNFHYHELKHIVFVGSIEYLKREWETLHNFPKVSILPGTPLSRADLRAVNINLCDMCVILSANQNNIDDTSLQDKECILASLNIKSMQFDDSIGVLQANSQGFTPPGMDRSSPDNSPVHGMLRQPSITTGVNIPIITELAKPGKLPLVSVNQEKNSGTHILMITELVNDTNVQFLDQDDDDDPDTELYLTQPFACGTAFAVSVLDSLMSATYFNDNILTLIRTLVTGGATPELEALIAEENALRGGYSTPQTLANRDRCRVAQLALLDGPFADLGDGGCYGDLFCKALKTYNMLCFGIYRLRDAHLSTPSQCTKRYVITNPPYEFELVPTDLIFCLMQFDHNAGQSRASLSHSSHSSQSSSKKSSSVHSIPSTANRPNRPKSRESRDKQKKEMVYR
How it was run: (§2)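 Male Wistar rats (250-350 g); thoracic aortic rings, endothelium removed (confirmed by ACh 10 µM lack of relaxation), in Tyrode at 37 °C gassed 95% O2/5% CO2, isometric tension, 60 min equilibration. After stable KCl 20 mM contraction, 3-fold increasing cumulative concentrations added, up to 10 µM. Efficacy as % of KCl tone; pIC50 from half-reduction; mean ± SE of 5-10 experiments.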

[2] = target: Calcium-activated potassium channel subunit alpha-1 (Rattus norvegicus) (UniProt Q62976); assay: Activation of large-conductance calcium-activated potassium channel-mediated vasorelaxation in endothelium-denuded normotensive Wistar rat thoracic aorta assessed as potassium chloride-induced contractile tension relative to NS-1619; assay type: tissue-based
Chain of Calcium-activated potassium channel subunit alpha-1 (Rattus norvegicus) (Q62976 whole entry): as above

[3] = target: Calcium-activated potassium channel subunit alpha-1 (Rattus norvegicus) (UniProt Q62976); assay: as §1; set-up: scale not given: the % may be the effect or the level left; how it was run: as §2
[4] = target: Calcium-activated potassium channel subunit alpha-1 (Rattus norvegicus) (UniProt Q62976); assay: Activation of large-conductance calcium-activated potassium channel-mediated vasorelaxation in endothelium-denuded normotensive Wistar rat thoracic aorta assessed as potassium chloride-induced contraction in presence of tetraethylammonium chloride; assay type: tissue-based
How it was run: (§3)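 Male Wistar rats (250-350 g); endothelium-denuded thoracic aortic rings in Tyrode at 37 °C, gassed 95% O2/5% CO2, isometric tension. Denudation checked with ACh 10 µM on KCl 20 mM contraction. After KCl 20 mM contraction, IbTX 100 nM or TEA 10 mM added, then cumulative 3-fold increasing compound concentrations, max 10 µM; DMSO stock diluted in water. Efficacy as % of KCl tone; pIC50; mean ± SE, 5-10 experiments.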

[5] = target: Calcium-activated potassium channel subunit alpha-1 (Rattus norvegicus) (UniProt Q62976); assay: Activation of large-conductance calcium-activated potassium channel-mediated vasorelaxation in endothelium-denuded normotensive Wistar rat thoracic aorta assessed as potassium chloride-induced contraction in presence of iberiotoxin; how it was run: as §3

SMILES | IC50 [1] | Emax [2] | Activity [3] | Activity [4] | Activity [5]
COc1ccccc1C1CNc2cc(C(F)(F)F)ccc2S1 (centres undefined) | 22.4 µM | 100% |  |  | 
COc1ccc(Br)cc1C1Sc2ccc(C(F)(F)F)cc2N(C)C1=O (centres undefined) | 0.617 µM | 67% |  | inactive | 
O=c1[nH]c2cc(C(F)(F)F)ccc2n1-c1cc(C(F)(F)F)ccc1O | 5.01 µM |  |  |  | 
COc1ccc(Br)cc1C1Sc2ccc(C(F)(F)F)cc2NC1=O (centres undefined) | 0.0398 µM | 77% |  | inactive | inactive
O=C1Nc2ccccc2SC1c1ccccc1 (centres undefined) |  | 42% | < 50% |  | 
COc1ccc(Br)cc1C1Sc2ccccc2NC1=O (centres undefined) | 15.8 µM | 100% |  |  | 

Further lines, with some results ahead:

IC50 [1] | Emax [2] | Activity [3] | SMILES | Activity [4] | Activity [5]
 | < 25% | < 50% | COc1ccc(Br)cc1C1CNc2cc(C(F)(F)F)ccc2S1 (centres undefined) |  | 
6.31 µM | 70% |  | COc1ccc(Br)cc1[C@@H](O)[C@H]1Sc2ccc(C(F)(F)F)cc2NC1=O (relative stereo) |  | 
 | 34% | < 50% | COc1ccc(Br)cc1C1C(=O)Nc2cc(C(F)(F)F)ccc2[S+]1[O-] (centres undefined) |  | 
 |  | < 50% | O=C1Nc2cc(C(F)(F)F)ccc2SC1c1cc(Cl)ccc1O (centres undefined) |  | 
 | 39% | < 50% | O=C1Nc2cc(C(F)(F)F)ccc2SC1c1ccccc1 (centres undefined) |  | 
 | 44% | < 50% | O=C1Nc2cc(C(F)(F)F)ccc2SC1c1cc(Br)ccc1O (centres undefined) |  | 
50.1 µM | 75% |  | COc1c(Br)cc(Br)cc1C1Sc2ccc(C(F)(F)F)cc2NC1=O (centres undefined) |  | 
 | 26% | < 50% | COc1ccc(Br)cc1C1Sc2ccc(C(F)(F)F)cc2NC1=S (centres undefined) |  | 
